According to ChEMBL document CHEMBL1124155, “Synthesis and dopamine agonist and antagonist effects of (R)-(-)- and (S)-(+)-11-hydroxy-N-n-propylnoraporphine” (J Med Chem, 1988):
pKi: −log10 of the molar value.

Tests used:
Rattus norvegicus [1] = assay: Stereotyped behavior in rat induced by Aporphines after ip administration at 0.3 mg/kg dose; assay type: functional; conditions: route intraperitoneal
Procedure, shortened: (§1)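 Aporphine given ip to rats (doses 0.3–3.0 mg/kg; saline as 0). Stereotyped behavior rated every 10 min for 1 h. Mean stereotypy score, maximum 18.0, ± SEM, N = 6. Student's t test, p < 0.05.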

Rattus norvegicus [2] = assay: Stereotyped behavior in rat induced by Aporphines after ip administration at 3.0 mg/kg dose; assay type: functional; conditions: route intraperitoneal; procedure, shortened: as §1
Rattus norvegicus [3] = assay: Effect (3 mg/kg) on motor arousal induced by apomorphine; assay type: functional
Procedure, shortened: (§2)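 Rats received test enantiomer ip immediately before apomorphine (0.3 mg/kg). They were then placed in a microcomputer-controlled electronic activity monitor for 1 h. Read-out was activity counts per hour, mean ± SEM, N = 6. Comparison was against a saline + apomorphine control by Student's t test.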

Rattus norvegicus [4] = assay: Stereotyped behavior in rat induced by Aporphines after ip administration at 1.0 mg/kg dose; assay type: functional; conditions: route intraperitoneal; procedure, shortened: as §1
Rattus norvegicus [5] = assay: Stereotyped behavior in rat induced by Aporphines after ip administration at 0 mg/kg dose; assay type: functional; conditions: route intraperitoneal; procedure, shortened: as §1
Rattus norvegicus [6] = assay: Effect (3 mg/kg) on motor arousal induced by apomorphine (0.3 mg/kg) expressed as percent control; assay type: functional; procedure, shortened: as §2
D(2) dopamine receptor = D(2) dopamine receptor (Rattus norvegicus, UniProt P61169); assay: Binding affinity against Dopamine receptor D2 from rat brain corpus striatal preparations using [3H]spiperone
Chain of D(2) dopamine receptor (P61169 whole entry): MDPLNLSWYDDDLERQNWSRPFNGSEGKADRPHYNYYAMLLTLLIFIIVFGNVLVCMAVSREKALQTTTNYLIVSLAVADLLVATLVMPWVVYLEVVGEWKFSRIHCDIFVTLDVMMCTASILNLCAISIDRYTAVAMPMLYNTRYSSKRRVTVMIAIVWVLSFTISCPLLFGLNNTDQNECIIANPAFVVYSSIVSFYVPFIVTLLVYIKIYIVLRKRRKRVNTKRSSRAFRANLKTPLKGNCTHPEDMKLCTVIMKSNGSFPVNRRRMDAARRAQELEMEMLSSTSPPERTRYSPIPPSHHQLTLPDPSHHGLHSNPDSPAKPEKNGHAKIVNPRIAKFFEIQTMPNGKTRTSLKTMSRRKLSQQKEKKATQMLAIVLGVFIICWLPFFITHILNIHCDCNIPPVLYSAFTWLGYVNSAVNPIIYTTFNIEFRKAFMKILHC

D(1A) dopamine receptor = D(1A) dopamine receptor (Rattus norvegicus, UniProt P18901); assay: Binding affinity against Dopamine receptor D1 from rat brain corpus striatal preparations using [3H]SCH-23390
Chain of D(1A) dopamine receptor (P18901 whole entry): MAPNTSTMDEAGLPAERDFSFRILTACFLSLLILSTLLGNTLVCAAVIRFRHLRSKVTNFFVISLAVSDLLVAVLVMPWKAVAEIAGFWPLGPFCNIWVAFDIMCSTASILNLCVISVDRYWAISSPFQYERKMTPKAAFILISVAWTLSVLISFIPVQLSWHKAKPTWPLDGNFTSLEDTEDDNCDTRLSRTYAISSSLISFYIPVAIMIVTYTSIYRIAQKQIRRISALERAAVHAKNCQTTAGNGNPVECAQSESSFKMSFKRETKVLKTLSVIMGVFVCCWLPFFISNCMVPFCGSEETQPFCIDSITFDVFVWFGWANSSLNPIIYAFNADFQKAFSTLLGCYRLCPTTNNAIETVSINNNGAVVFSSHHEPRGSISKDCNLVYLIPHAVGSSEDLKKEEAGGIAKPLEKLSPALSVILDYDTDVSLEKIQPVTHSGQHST

Dopamine receptor = assay: Binding affinity against dopamine agonist sites from rat brain corpus striatal preparations using [3H]ADTN
Rattus norvegicus [7] = assay: Effect (3 mg/kg) on motor arousal induced by apomorphine (0.3 mg/kg); assay type: functional; procedure, shortened: as §2
Rattus norvegicus [8] = assay: Effect (1 mg/kg) on motor arousal induced by apomorphine (0.3 mg/kg) expressed as percent control; assay type: functional; procedure, shortened: as §2
Rattus norvegicus [9] = assay: Effect (10 mg/kg) on motor arousal induced by apomorphine (0.3 mg/kg) expressed as percent control; assay type: functional; procedure, shortened: as §2
Rattus norvegicus [10] = assay: Effect (1 mg/kg) on motor arousal induced by apomorphine (0.3 mg/kg); assay type: functional; procedure, shortened: as §2
Rattus norvegicus [11] = assay: Effect (0.3 mg/kg) on motor arousal induced by apomorphine; assay type: functional; procedure, shortened: as §2
Rattus norvegicus [12] = assay: Effect on motor arousal induced by apomorphine (0.3 mg/kg) expressed as percent control; assay type: functional; procedure, shortened: as §2

Compound | Activity (Rattus norvegicus [1]) | Activity (Rattus norvegicus [2]) | Activity (Rattus norvegicus [3]) | Activity (Rattus norvegicus [4]) | Activity (Rattus norvegicus [5]) | Control (Rattus norvegicus [6]) | pKi (D(2) dopamine receptor) | pKi (D(1A) dopamine receptor) | Ki (Dopamine receptor) | Activity (Rattus norvegicus [7]) | Control (Rattus norvegicus [8]) | Control (Rattus norvegicus [9]) | Activity (Rattus norvegicus [10]) | Activity (Rattus norvegicus [11]) | Control (Rattus norvegicus [12])
CCCN1CCc2cccc3c2[C@H]1Cc1cccc(O)c1-3 | 5.7 | 13.8 | 764 | 9.5 | 0.8 | 151% |  |  |  |  |  |  |  |  | 
CCCN1CCc2cccc3c2[C@@H]1Cc1ccccc1-3 |  |  |  |  |  |  | 6.94 | 5.87 | 0.278 µM |  |  |  |  |  | 
CCCN1CCc2cccc3c2[C@@H]1Cc1cccc(O)c1-3 | 0.6 | 1.3 |  | 1.7 | 0.8 | 43% |  |  |  | 218 | 81% | 21% | 410 |  | 
CCCN1CCc2cccc3c2[C@H]1Cc1ccccc1-3 |  |  |  |  |  |  | 8.62 | 6.47 | 0.0011 µM |  |  |  |  |  | 
CN1CCc2cccc3c2[C@H]1Cc1ccc(O)c(O)c1-3 [APOMORPHINE] | 9.7 | 17.5 |  | 12.7 | 0.8 |  |  |  |  |  |  |  |  | 505 | 100%
